The record followed here is ChEMBL document CHEMBL1141169, “Discovery of 5-arylsulfonamido-3-(pyrrolidin-2-ylmethyl)-1H-indole derivatives as potent, selective 5-HT6 receptor agonists and antagonists” (J Med Chem, 2005).

Broadly, the pIC50 is −log10 of the IC50, conventionally taken in molar units. Lower therefore signals a large IC50. For orientation: pKi means −log10 of the Ki, conventionally taken in molar units. Higher therefore signals a small Ki. Broadly, the Emax is the greatest response seen or fitted, relative to the assay's reference. Broadly, the pEC50 is the EC50 on a negative log10 scale, so that one unit is a factor of ten.

pEC50, pIC50, pKi: −log10 of the molar value.

Assay [1] addresses T1, 5-hydroxytryptamine receptor 6 (Homo sapiens, UniProt P50406). The experiment in a line: Maximum percentage inhibition of 5-HT stimulated cAMP production in HeLa cells expressing 5-hydroxytryptamine 6 receptor. The class given is functional, cell-based. A digest of the protocol:
(§1)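 Antagonist mode: cAMP production in HeLa cells stably transfected with the human 5-HT6 receptor was stimulated with 5-HT, and inhibition was measured across a range of ligand concentrations. IC50 and Imax each determined in triplicate.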

Assay [2] concerns the target T1, 5-hydroxytryptamine receptor 6. Kind of assay: Inhibition of 5-HT stimulated cAMP production in HeLa cells expressing human 5-hydroxytryptamine 6 receptor. Format: functional, cell-based. A digest of the protocol:
as §1

Assay [3] shares this target. The experiment in a line: Inhibition of [3H]LSD binding to human 5-hydroxytryptamine 6 receptor expressed in HeLa cells. Format: cell-based. A digest of the protocol: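 Competition binding against [3H]-LSD on cloned human 5-HT6 receptors stably expressed in HeLa cells. Ki determined in triplicate; single-point lines are % inhibition at 1000 nM.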
The target is the same in assay [4]. The experiment in a line: Maximum percentage agonism of cAMP production in HeLa cells expressing human 5-hydroxytryptamine 6 receptor. Format: functional, cell-based. A digest of the protocol:
(§2)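 cAMP production read out across a range of ligand concentrations in HeLa cells stably transfected with the human 5-HT6 receptor, ligand given alone as agonist. EC50 and Emax each determined in triplicate.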
In general terms: cAMP levels reflect the balance of adenylyl cyclase and phosphodiesterase activity.

Assay [5] shares this target. Kind of assay: Effective agonist concentration in cAMP release assay in HeLa cells expressing human 5-hydroxytryptamine 6 receptor. The class given is functional, cell-based. A digest of the protocol: as §2

T1 sequence (P50406 whole entry): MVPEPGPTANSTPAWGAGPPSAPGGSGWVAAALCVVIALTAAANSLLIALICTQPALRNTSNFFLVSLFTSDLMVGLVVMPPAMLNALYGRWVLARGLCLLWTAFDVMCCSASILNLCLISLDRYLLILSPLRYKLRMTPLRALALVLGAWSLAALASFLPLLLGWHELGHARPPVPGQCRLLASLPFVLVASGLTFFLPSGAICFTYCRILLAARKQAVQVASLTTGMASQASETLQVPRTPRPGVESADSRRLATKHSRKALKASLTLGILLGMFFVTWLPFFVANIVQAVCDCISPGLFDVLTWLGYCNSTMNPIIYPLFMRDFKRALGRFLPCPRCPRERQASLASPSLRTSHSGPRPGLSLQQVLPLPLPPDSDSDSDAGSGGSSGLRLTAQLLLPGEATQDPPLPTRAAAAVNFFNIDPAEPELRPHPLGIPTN

For the compound `CN1CCC[C@H]1Cc1c[nH]c2ccc(NS(=O)(=O)c3ccccc3Br)cc12`, the Imax in assay [1] stood at 75%. In addition, the pIC50 in assay [2] was 9.10. The compound also gave a negative logarithm of the Ki (pKi) in assay [3] of 8.30.

Compound `O=S(=O)(Nc1ccc2[nH]cc(C[C@H]3CCCN3)c2c1)c1ccccc1F` had a pKi in assay [3] of 8.40.

Regarding `CN1CCC[C@H]1Cc1c[nH]c2ccc(NS(=O)(=O)c3ccccc3Cl)cc12`, the negative-log Ki (pKi) in assay [3] was 7.66.

In assay [4], `O=S(=O)(Nc1ccc2[nH]cc(C[C@H]3CCCN3)c2c1)c1ccccc1` showed an Emax of 73%. This compound also gave a pEC50 in assay [5] of 8.85. The compound further had a pKi in assay [3] of 8.40.

Turning to `O=S(=O)(Nc1ccc2[nH]cc(C[C@H]3CCCN3)c2c1)c1ccc(F)cc1Cl`, the pKi in assay [3] is 8.05.

In assay [3], `CN1CCC[C@H]1Cc1c[nH]c2ccc(NS(=O)(=O)c3cccc(Cl)c3)cc12` showed a pKi of 7.96.

`CN1CCC[C@H]1Cc1c[nH]c2ccc(NS(=O)(=O)c3ccc(C(F)(F)F)cc3)cc12`: the Imax in assay [1] stood at 78%. In assay [2], this compound showed a pIC50 of 7.67. In assay [3], the pKi is 8.00.

Consider `CN1CCC[C@@H]1Cc1c[nH]c2ccc(NS(=O)(=O)c3ccccc3)cc12`, for which, in assay [3], the pKi was 9.00.

Turning to `O=S(=O)(Nc1ccc2[nH]cc(C[C@@H]3CCCN3)c2c1)c1cccc(Cl)c1`, the pKi in assay [3] is 7.44.

In turn, `CN1CCC[C@@H]1Cc1c[nH]c2ccc(NS(=O)(=O)c3ccc4ccccc4c3)cc12` had a pKi in assay [3] of 9.00.

For `CN1CCC[C@H]1Cc1c[nH]c2ccc(NS(=O)(=O)c3ccc(OC(F)(F)F)cc3)cc12`, the Imax in assay [1] came to 85%. This compound also showed an Emax in assay [4] of 68%. Moreover, the pIC50 in assay [2] was 7.59. The same compound had a pEC50 in assay [5] of 6.74. In assay [3], this compound gave a pKi of 8.10.

Consider `O=S(=O)(Nc1ccc2[nH]cc(C[C@H]3CCCN3)c2c1)c1ccc(F)cc1`, for which the pKi in assay [3] was 8.40.

On to `Cc1ccc(S(=O)(=O)Nc2ccc3[nH]cc(C[C@H]4CCCN4C)c3c2)cc1`, for which, in assay [4], the Emax was 79%. Also, the pEC50 in assay [5] was 8.89. This compound also showed a pKi in assay [3] of 9.00.

Consider `COc1ccc(S(=O)(=O)Nc2ccc3[nH]cc(C[C@@H]4CCCN4C)c3c2)cc1`, for which the negative-log Ki (pKi) in assay [3] was 7.47.

`CN1CCC[C@@H]1Cc1c[nH]c2ccc(NS(=O)(=O)c3ccc(OC(F)(F)F)cc3)cc12` had an Emax in assay [4] of 94%. For the same compound, the pEC50 in assay [5] is 8.54. Besides, the pKi in assay [3] was 9.00.

In assay [3], `CC(C)c1ccc(S(=O)(=O)Nc2ccc3[nH]cc(C[C@H]4CCCN4C)c3c2)cc1` gave a pKi of 9.00.

For the compound `O=S(=O)(Nc1ccc2[nH]cc(C[C@@H]3CCCN3)c2c1)c1ccc(Br)cc1`, the pKi in assay [3] was 7.24.

Compound `CN1CCC[C@@H]1Cc1c[nH]c2ccc(NS(=O)(=O)c3ccc(F)cc3)cc12` showed an Emax in assay [4] of 85%. This compound gave a pEC50 in assay [5] of 8.96. The same compound had a pKi in assay [3] of 9.00.

For the compound `O=S(=O)(Nc1ccc2[nH]cc(C[C@H]3CCCN3)c2c1)c1cccc(Cl)c1`, the Emax in assay [4] was 92%. This compound showed a pEC50 in assay [5] of 9.00. Moreover, the pKi in assay [3] was 8.70.

The compound `O=S(=O)(Nc1ccc2[nH]cc(C[C@H]3CCCN3)c2c1)c1cccc(C(F)(F)F)c1` returned an Emax in assay [4] of 77%. This compound also had a pEC50 in assay [5] of 8.24. The compound also had a pKi in assay [3] of 8.40.

As for `CN1CCC[C@H]1Cc1c[nH]c2ccc(NS(=O)(=O)c3ccccc3)cc12`, the pKi in assay [3] was 7.80.

Consider `CC(C)c1ccc(S(=O)(=O)Nc2ccc3[nH]cc(C[C@@H]4CCCN4C)c3c2)cc1`, for which, in assay [1], the Imax amounted to 76%. Also, the pIC50 in assay [2] was 7.68. For the same compound, the pKi in assay [3] is 8.52.

As to `O=S(=O)(Nc1ccc2[nH]cc(C[C@H]3CCCN3)c2c1)c1ccc(Br)cc1`, the pKi in assay [3] is 8.52.

The compound `CN1CCC[C@H]1Cc1c[nH]c2ccc(NS(=O)(=O)c3cccc(C(F)(F)F)c3)cc12` displayed an Imax in assay [1] of 78%. In addition, in assay [2], the pIC50 is 7.85. Moreover, in assay [3], the negative logarithm of the Ki (pKi) was 7.92.

The compound `CN1CCC[C@H]1Cc1c[nH]c2ccc(NS(=O)(=O)c3ccc(F)cc3Cl)cc12` gave a pKi in assay [3] of 7.46.

The compound `O=S(=O)(Nc1ccc2[nH]cc(C[C@H]3CCCN3)c2c1)c1ccc(F)cc1F` yielded an Emax in assay [4] of 78%. This compound gave a pEC50 in assay [5] of 8.28. The compound also had a negative logarithm of the Ki (pKi) in assay [3] of 8.10.

In assay [3], `COc1ccc(Cl)cc1S(=O)(=O)Nc1ccc2[nH]cc(C[C@@H]3CCCN3C)c2c1` gave a pKi of 7.62.

For `CC(C)c1ccc(S(=O)(=O)Nc2ccc3[nH]cc(C[C@H]4CCCN4)c3c2)cc1`, the pKi in assay [3] is 9.00.

On to `CN1CCC[C@@H]1Cc1c[nH]c2ccc(NS(=O)(=O)c3cccc(C(F)(F)F)c3)cc12`, for which, in assay [4], the Emax was 90%. In assay [5], the pEC50 is 8.49. The compound also showed a pKi in assay [3] of 9.00.

`COc1ccc(S(=O)(=O)Nc2ccc3[nH]cc(C[C@H]4CCCN4C)c3c2)cc1`: the Emax in assay [4] turned out to be 83%. The pEC50 in assay [5] was 8.66. In assay [3], this compound had a pKi of 9.00.

As to `O=S(=O)(Nc1ccc2[nH]cc(C[C@H]3CCCN3)c2c1)c1ccc(I)cc1`, in assay [3], the pKi is 9.00.

`CN1CCC[C@@H]1Cc1c[nH]c2ccc(NS(=O)(=O)c3ccc(Cl)c(Cl)c3)cc12` showed a pKi in assay [3] of 9.00.

`O=S(=O)(Nc1ccc2[nH]cc(C[C@H]3CCCN3)c2c1)c1ccc(OC(F)(F)F)cc1` gave an Emax in assay [4] of 86%. Besides, the pEC50 in assay [5] was 8.38. This compound also showed a pKi in assay [3] of 8.30.

Turning to `CN1CCC[C@@H]1Cc1c[nH]c2ccc(NS(=O)(=O)c3ccccc3F)cc12`, in assay [4], the Emax stood at 91%. This compound showed a pEC50 in assay [5] of 8.89. In addition, the pKi in assay [3] is 9.00.

`O=S(=O)(Nc1ccc2[nH]cc(C[C@@H]3CCCN3)c2c1)c1ccc(F)cc1F` showed a pKi in assay [3] of 6.88.

For the compound `O=S(=O)(Nc1ccc2[nH]cc(C[C@H]3CCCN3)c2c1)c1ccc(Cl)cc1`, in assay [4], the Emax worked out at 99%. In assay [5], this compound had a pEC50 of 8.35. This compound also showed a pKi in assay [3] of 8.52.

For the compound `CN1CCC[C@H]1Cc1c[nH]c2ccc(NS(=O)(=O)c3ccc4ccccc4c3)cc12`, the Imax in assay [1] was 95%. For the same compound, the pIC50 in assay [2] is 7.98. Further, the pKi in assay [3] was 9.00.

`Cc1ccc(S(=O)(=O)Nc2ccc3[nH]cc(C[C@H]4CCCN4)c3c2)cc1` had a pKi in assay [3] of 8.40.

The compound `Cc1c(S(=O)(=O)Nc2ccc3[nH]cc(C[C@@H]4CCCN4C)c3c2)sc2ccc(Cl)cc12` returned an Imax in assay [1] of 91%. In assay [2], this compound had a pIC50 of 8.96. For the same compound, the pKi in assay [3] is 8.70.

`CN1CCC[C@H]1Cc1c[nH]c2ccc(NS(=O)(=O)c3ccc(Cl)c(Cl)c3)cc12`: in assay [3], the pKi is 8.15.

In assay [4], `Cc1noc(C)c1S(=O)(=O)Nc1ccc2[nH]cc(C[C@H]3CCCN3C)c2c1` yielded an Emax of 77%. The same compound gave a pEC50 in assay [5] of 9.10. The pKi in assay [3] was 9.00.

Consider `CN1CCC[C@H]1Cc1c[nH]c2ccc(NS(=O)(=O)c3ccc(Br)cc3)cc12`, for which the Imax in assay [1] worked out at 85%. This compound also had a pIC50 in assay [2] of 8.80. In addition, the pKi in assay [3] was 8.05.

With `O=S(=O)(Nc1ccc2[nH]cc(C[C@H]3CCCN3)c2c1)c1ccc(Cl)c(Cl)c1`, the pKi in assay [3] was 8.52.

As to `CN1CCC[C@@H]1Cc1c[nH]c2ccc(NS(=O)(=O)c3ccc(C(F)(F)F)cc3)cc12`, the Emax in assay [4] is 85%. The compound also showed a pEC50 in assay [5] of 8.35. In assay [3], the pKi is 9.40.

The compound `CN1CCC[C@@H]1Cc1c[nH]c2ccc(NS(=O)(=O)c3ccc(I)cc3)cc12` displayed an Emax in assay [4] of 72%. This compound also had a negative-log EC50 (pEC50) in assay [5] of 8.57. For the same compound, the pKi in assay [3] is 9.52.
